Values after ≈ are worked out from the molar mass of the structure shown. Active and inactive are the calls of the source.

Data set [1] in a line: Clearance in Wistar-Han rat hepatocytes at 1 uM measured for 2 to 90 mins by LC-MS/MS. The class given is ADME, cell-based, Hepatocyte. The settings on record: time 2-90 min.
Data set [2] in a line: Aqueous solubility of the compound at pH 4 for 24 hrs by HPLC-MS/MS. The class given is physicochemical.
Data set [3] in a line: Apparent permeability of the compound across apical side to basolateral side in human CaCo-2 cells at 2 uM incubated for 2 hrs. The class given is ADME, cell-based. Summed up:
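Caco-2 monolayers with TEER of at least 400 Ω·cm². Compound (predissolved in DMSO) added apically or basolaterally at a final 2 μM and incubated 2 h at 37 °C, in triplicate. Both compartments were sampled before and after, MeOH-precipitated and analysed by LC–MS/MS. Papp = (Vr/P0)(1/S)(P2/t).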
(In general: Caco-2 cells form a polarised layer with tight junctions and transporters.)

Data set [4] is described as follows: Clearance in Wistar-Han rat Liver microsomes at 1 uM measured for 2 to 90 mins by LC-MS/MS. The data set is classed as ADME, Microsome. The settings on record: time 2-90 min. (In general: Liver microsomes are vesicles of endoplasmic reticulum, rich in cytochrome P450 enzymes.)
Data set [5] is described as follows: Clearance in Wistar-Han rat blood at 0.3 to 0.5 mg/kg, iv measured upto 24 hrs by HPLC with LC-MS/MS. The data set is classed as ADME, organism-based. The settings on record: dose 0.3-0.5 mg/kg.
Data set [6] in a line: Volume of distribution at steady state in Wistar-Han rat blood at 0.3 to 0.5 mg/kg, iv measured upto 24 hrs by HPLC with LC-MS/MS. The class given is ADME, organism-based. The settings on record: dose 0.3-0.5 mg/kg, read-out: Vdss.
A short description of data set [7]: Half life in Wistar-Han rat blood at 0.3 to 0.5 mg/kg, iv measured upto 24 hrs by HPLC with LC-MS/MS. The class given is ADME, organism-based. The settings on record: dose 0.3-0.5 mg/kg.
The test system of data set [8] is MOLM-13. Put plainly: Antitumor activity against human MOLM-13 cells xenografted in AML mouse model assessed as tumor volume by measuring T/C ratio at 15 mg/kg, iv qd. The data set is classed as functional. Summed up: (§1)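 Nude mouse MOLM-13 AML xenograft. Compound dosed iv on the stated schedule, starting 5 days after tumor cell inoculation. Tumor volumes were followed. T/C ratio was taken from mean tumor volumes at the time point when the vehicle group was sacrificed, with significance tested against vehicle controls.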

Data set [9] concerns MOLM-13. Put plainly: Antitumor activity against human MOLM-13 cells xenografted in AML mouse model assessed as tumor volume by measuring T/C ratio at 35 mg/kg, iv administered once in 3 days. The data set is classed as functional. The settings on record: time 3 day. Summed up: as §1
For orientation: Xenograft models place foreign cells or tissue in a host animal.

Data set [10] concerns MOLM-13. Put plainly: Antitumor activity against human MOLM-13 cells xenografted in AML mouse model assessed as tumor volume by measuring T/C ratio at 65 mg/kg, iv administered once in 5 days. The data set is classed as functional. The settings on record: time 5 day. Summed up: as §1
The nature of data set [11]: Aqueous solubility of the compound at pH 6.5 for 24 hrs by HPLC-MS/MS. The data set is classed as physicochemical.
The test system of another data set is A2780. Put plainly: cells. The class given is functional, cell-based. The settings on record: Homo sapiens, A2780, 96 h.
The subject of data set [12] is MOLM-13. Put plainly: cells. The class given is functional, cell-based. The settings on record: Homo sapiens, MOLM-13, 96 h.
Data set [13] in a line: Efflux ratio of apparent permeability across basolateral to apical side over apical to basolateral side in human Caco2 cells at 2 uM incubated for 2 hrs. The settings on record: Caco-2.
Data set [14] can be described thus: Ratio of drug level in Wistar-Han rat blood to plasma. The settings on record: blood and plasma.
Data set [15] addresses T1, Cytochrome P450 1A2 (Homo sapiens, UniProt P05177).
T1 sequence (P05177 whole entry): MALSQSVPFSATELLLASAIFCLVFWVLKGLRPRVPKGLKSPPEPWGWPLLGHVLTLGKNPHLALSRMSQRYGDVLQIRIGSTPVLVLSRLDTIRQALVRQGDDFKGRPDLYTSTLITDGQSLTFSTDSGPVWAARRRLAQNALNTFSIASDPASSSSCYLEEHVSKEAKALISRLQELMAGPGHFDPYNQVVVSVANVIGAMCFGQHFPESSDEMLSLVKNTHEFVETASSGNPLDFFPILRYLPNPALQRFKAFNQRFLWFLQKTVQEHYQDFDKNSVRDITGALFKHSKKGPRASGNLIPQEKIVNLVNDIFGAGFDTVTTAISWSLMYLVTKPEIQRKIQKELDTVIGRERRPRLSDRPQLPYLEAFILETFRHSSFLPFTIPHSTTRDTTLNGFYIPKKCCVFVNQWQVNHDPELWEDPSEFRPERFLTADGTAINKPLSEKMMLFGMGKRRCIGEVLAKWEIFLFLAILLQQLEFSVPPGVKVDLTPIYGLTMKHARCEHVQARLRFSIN
Put plainly: Inhibition of CYP1A2 in human liver microsomes using phenacetin as substrate by LC-MS/MS analysis. The data set is classed as ADME. The settings on record: read-out: INH.

In a further data set the target is T2, Cytochrome P450 2A6 (Homo sapiens, UniProt P11509).
T2 sequence (P11509 whole entry): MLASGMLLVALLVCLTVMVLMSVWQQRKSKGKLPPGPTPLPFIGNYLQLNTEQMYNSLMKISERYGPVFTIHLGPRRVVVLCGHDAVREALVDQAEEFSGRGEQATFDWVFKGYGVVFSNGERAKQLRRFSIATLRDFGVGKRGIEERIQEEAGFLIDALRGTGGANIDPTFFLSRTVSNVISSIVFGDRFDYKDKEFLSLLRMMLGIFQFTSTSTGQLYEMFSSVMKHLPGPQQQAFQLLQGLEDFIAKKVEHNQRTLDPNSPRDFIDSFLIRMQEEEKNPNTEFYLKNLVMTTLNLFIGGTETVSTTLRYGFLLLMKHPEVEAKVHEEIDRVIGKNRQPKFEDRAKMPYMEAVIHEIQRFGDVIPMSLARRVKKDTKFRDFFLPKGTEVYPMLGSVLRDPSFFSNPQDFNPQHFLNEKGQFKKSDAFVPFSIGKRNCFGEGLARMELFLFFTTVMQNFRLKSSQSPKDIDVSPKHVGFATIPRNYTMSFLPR
The data set is described as follows: Inhibition of CYP2A6 in human liver microsomes using coumarin as substrate by LC-MS/MS analysis. The data set is classed as ADME.

The next data set has as its target T3, Cytochrome P450 2B6 (Homo sapiens, UniProt P20813).
T3 sequence (P20813 whole entry): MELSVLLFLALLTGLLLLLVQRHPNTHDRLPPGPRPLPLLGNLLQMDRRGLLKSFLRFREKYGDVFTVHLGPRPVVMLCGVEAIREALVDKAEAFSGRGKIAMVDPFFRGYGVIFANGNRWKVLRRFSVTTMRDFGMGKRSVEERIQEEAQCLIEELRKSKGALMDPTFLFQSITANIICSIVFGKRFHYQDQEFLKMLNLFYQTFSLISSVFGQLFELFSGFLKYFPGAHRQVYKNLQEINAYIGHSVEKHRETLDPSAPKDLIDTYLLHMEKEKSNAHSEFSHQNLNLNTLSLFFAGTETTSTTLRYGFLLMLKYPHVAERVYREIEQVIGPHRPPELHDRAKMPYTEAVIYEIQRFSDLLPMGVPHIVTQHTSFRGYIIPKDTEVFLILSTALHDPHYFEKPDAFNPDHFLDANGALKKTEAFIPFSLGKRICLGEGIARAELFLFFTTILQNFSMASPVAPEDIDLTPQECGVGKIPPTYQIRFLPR
The data set is described as follows: Inhibition of CYP2B6 in human liver microsomes using bupropion as substrate by LC-MS/MS analysis. The class given is ADME.

For another data set, the target named is T4, Cytochrome P450 2C8 (Homo sapiens, UniProt P10632).
T4 sequence (P10632 whole entry): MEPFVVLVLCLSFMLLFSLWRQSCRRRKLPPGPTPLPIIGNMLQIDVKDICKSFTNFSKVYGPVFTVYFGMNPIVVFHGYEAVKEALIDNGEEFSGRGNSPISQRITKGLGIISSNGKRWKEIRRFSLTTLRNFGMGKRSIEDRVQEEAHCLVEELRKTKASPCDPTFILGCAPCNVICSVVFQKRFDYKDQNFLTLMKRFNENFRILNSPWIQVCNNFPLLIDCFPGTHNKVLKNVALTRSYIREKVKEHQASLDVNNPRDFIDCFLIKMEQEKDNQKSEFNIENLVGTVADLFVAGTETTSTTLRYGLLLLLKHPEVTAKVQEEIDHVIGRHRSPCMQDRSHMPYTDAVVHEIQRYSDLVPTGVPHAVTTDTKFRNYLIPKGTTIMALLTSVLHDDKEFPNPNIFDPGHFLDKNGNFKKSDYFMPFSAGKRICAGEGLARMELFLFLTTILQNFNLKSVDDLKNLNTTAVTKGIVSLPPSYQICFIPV
Put plainly: Inhibition of CYP2C8 in human liver microsomes using amodiaquine as substrate by LC-MS/MS analysis. The class given is ADME. The settings on record: read-out: INH.

The target in the next data set is Cytochrome P450 2C9 (Homo sapiens, UniProt P11712). The data set is described as follows: Inhibition of CYP2C9 in human liver microsomes using diclofenac as substrate by LC-MS/MS analysis. The data set is classed as ADME. The settings on record: read-out: INH.
For another data set, the target named is Cytochrome P450 2C19 (Homo sapiens, UniProt P33261). Put plainly: Inhibition of CYP2C19 in human liver microsomes using (S)-mephenytoin as substrate by LC-MS/MS analysis. The class given is ADME. The settings on record: read-out: INH.
The target of a further data set is Cytochrome P450 2D6 (Homo sapiens, UniProt P10635). The data set is described as follows: Inhibition of CYP2D6 in human liver microsomes using dextromethorphan as substrate by LC-MS/MS analysis. The class given is ADME. The settings on record: read-out: INH.
The target in a further data set is Cytochrome P450 2E1 (Homo sapiens, UniProt P05181). Put plainly: Inhibition of CYP2E1 in human liver microsomes using chlorzoxazone as substrate by LC-MS/MS analysis. The data set is classed as ADME.
A further data set concerns the target Cytochrome P450 3A4 (Homo sapiens, UniProt P08684). Put plainly: Inhibition of CYP3A4 in human liver microsomes using midazolam/testosterone as substrate by LC-MS/MS analysis. The data set is classed as ADME. The settings on record: read-out: INH.
The target in data set [16] is T1, Cytochrome P450 1A2. The data set is described as follows: Induction of CYP1A2 in human hepatocytes by LC-MS/MS analysis. The class given is ADME, cell-based, Hepatocyte.
For data set [17], the system named is MV4-11. The data set is described as follows: Antitumor activity against human MV4-11 cells xenografted in rat assessed as inhibition of tumor growth at 12 mg/kg, po administered for 15 days. The settings on record: time 15.0 day. The data set is classed as functional, organism-based. Summed up: (§2)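 Rat MV4-11 xenograft, oral dosing at 12 mg/kg daily for 15 days. Tumor growth was monitored during treatment and for a further 30 days without treatment.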

Data set [18] has as its system MV4-11. The data set is described as follows: Antitumor activity against human MV4-11 cells xenografted in rat assessed as inhibition of tumor growth at 12 mg/kg, po administered for 15 days measured after without treatment for additional 30 days. The class given is functional, organism-based. The settings on record: time 15.0 day. Summed up:
as §2

Chain of Cytochrome P450 3A4 (P08684 whole entry): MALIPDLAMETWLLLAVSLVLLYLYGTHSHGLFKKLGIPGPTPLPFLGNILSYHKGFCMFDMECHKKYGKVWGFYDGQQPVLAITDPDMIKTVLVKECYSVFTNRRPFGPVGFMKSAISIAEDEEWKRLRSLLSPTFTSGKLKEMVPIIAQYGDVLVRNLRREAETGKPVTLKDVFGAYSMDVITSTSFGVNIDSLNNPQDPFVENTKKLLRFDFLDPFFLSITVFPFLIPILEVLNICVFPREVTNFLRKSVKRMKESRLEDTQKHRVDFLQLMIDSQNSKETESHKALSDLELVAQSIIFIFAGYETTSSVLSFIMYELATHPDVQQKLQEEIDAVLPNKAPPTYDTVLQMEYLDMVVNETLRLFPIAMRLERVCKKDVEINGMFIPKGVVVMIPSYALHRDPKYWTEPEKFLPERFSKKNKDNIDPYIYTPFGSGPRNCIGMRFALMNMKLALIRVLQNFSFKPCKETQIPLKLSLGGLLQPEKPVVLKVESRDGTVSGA
Chain of Cytochrome P450 2C9 (P11712 whole entry): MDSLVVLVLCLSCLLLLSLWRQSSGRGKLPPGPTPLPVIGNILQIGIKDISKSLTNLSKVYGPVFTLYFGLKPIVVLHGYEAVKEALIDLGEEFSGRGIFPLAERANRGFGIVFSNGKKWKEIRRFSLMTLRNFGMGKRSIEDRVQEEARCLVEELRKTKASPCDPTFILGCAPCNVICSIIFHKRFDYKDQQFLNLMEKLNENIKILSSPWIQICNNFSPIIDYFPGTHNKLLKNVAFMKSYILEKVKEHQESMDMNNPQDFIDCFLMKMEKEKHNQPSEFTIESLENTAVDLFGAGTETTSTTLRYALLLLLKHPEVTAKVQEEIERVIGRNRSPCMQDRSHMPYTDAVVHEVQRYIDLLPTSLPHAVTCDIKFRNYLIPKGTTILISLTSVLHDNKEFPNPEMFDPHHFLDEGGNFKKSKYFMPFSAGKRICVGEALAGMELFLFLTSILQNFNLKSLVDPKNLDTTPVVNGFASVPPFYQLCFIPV
Chain of Cytochrome P450 2C19 (P33261 whole entry): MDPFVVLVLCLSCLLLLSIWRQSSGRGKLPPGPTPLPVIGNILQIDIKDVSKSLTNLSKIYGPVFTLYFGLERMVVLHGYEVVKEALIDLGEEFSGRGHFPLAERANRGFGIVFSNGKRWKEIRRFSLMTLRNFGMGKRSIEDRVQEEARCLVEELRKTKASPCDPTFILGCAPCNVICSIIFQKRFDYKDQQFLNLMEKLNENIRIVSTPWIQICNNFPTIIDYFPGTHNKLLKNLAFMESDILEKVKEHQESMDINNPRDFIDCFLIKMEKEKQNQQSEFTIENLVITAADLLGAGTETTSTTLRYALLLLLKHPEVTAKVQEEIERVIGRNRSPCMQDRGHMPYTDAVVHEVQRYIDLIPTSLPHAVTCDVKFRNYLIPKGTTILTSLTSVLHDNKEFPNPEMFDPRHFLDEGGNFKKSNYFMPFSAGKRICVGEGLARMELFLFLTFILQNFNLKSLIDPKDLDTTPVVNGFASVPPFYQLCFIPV
Chain of Cytochrome P450 2E1 (P05181 whole entry): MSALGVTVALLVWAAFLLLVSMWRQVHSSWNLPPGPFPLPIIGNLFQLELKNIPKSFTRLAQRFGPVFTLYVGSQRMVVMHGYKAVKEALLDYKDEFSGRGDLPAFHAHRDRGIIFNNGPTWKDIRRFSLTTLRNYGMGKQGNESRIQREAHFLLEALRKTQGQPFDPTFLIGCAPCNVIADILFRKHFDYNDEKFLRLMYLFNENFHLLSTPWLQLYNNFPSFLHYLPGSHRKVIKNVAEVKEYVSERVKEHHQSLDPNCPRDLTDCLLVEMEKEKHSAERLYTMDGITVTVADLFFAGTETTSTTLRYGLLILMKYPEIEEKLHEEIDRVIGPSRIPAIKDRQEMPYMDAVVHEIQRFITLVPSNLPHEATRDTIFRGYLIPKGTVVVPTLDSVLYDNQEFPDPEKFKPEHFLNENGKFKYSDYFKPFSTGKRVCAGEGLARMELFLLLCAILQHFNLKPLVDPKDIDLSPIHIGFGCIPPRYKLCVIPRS
Chain of Cytochrome P450 2D6 (P10635 whole entry): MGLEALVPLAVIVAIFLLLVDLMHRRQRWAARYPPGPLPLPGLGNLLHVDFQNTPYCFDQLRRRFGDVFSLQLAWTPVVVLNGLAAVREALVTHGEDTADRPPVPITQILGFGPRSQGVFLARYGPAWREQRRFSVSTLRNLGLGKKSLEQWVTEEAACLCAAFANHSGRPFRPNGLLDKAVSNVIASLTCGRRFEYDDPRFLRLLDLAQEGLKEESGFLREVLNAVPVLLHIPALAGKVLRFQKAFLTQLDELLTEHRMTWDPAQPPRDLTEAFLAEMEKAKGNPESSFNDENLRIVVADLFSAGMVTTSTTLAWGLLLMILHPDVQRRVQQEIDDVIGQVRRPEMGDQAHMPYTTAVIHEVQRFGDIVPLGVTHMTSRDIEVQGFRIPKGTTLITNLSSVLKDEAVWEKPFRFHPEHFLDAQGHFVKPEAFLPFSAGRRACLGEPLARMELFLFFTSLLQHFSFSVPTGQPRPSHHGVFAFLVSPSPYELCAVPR

As a reminder, the solubility is the dissolved amount per volume that the medium holds. A high value points to much dissolved substance. As usually defined, the Papp A→B is how fast a substance crosses the layer from the apical side. As usually defined, the clearance is the volume of plasma or blood freed of the substance per unit of time. One may read the half-life as the time needed for the level to fall by half in the phase considered. Higher therefore signals slow loss. In the case of `COc1cc(F)ccc1-c1nc(Nc2cc(F)cc(CS(C)(=N)=O)c2)ncc1F` (stereo in doubt), the results for the CLH in data set [1] (1 µM) and in data set [4] were 31.7 mL/min/kg and 26.7 mL/min/kg, respectively. The amount in solution in [2] (solubility at 24 h) came to 30 µg/mL (≈ 71 µM). The Papp A→B at 2 h, 2 µM in [3] turned out to be 16.8 ×10⁻⁶ cm/s. For the same compound, in [5], the clearance was 21.7 mL/min/kg. Besides, in data set [6], the Vd was determined as 1.6 L/kg. This compound had a half-life in [7] of 1 h. Further, the T/C is listed as 0.26 with MOLM-13 [8], 0.26 in the data set with MOLM-13 [9] and 0.34 with MOLM-13 [10].
By efflux ratio is commonly meant a quotient of directional permeabilities that is used to spot active efflux. For the compound `COc1cc(F)ccc1-c1ncnc(Nc2cccc(CS(C)(=N)=O)c2)n1` (stereo not drawn), the figures for the solubility at 24 h in data set [11] and in data set [2] were 479 µg/mL (≈ 1240 µM) and 309 µg/mL (≈ 798 µM), respectively. For the same compound, the CLhep predicted at 1 µM in data set [1] (Wistar-Han) was 2.83 mL/min/kg. Moreover, the IC50 was 0.38 µM with A2780; 0.31 µM with MOLM-13 [12]; more than 20 µM at Cytochrome P450 1A2 [15]; more than 20 µM at Cytochrome P450 2C8; more than 20 µM on Cytochrome P450 2C9; more than 20 µM at Cytochrome P450 2C19. The IC50 on Cytochrome P450 2D6 and on Cytochrome P450 3A4 was more than 20 µM each time. The Papp A→B at 2 h, 2 µM in data set [3] came out at 3.5 ×10⁻⁶ cm/s. In addition, in data set [13], the efflux ratio at 2 h, 2 µM was determined as 6.1. Moreover, the CLH in [4] turned out to be 2.5 mL/min/kg. For the same compound, the clearance in data set [5] was 18.3 mL/min/kg. Moreover, the Vd in data set [6] was determined as 1 L/kg. The blood plasma ratio in [14] was 1.1. The INH on Cytochrome P450 2A6, at Cytochrome P450 2B6 and on Cytochrome P450 2E1 was more than 20 µM throughout. For the same compound, the Activity entry on Cytochrome P450 1A2 [16] is given as “Not Active”. In the data set on MV4-11 [17], the outcome was Active. Further, the result in the data set with MV4-11 [18] was inactive.

The values above are taken from ChEMBL document CHEMBL5036331 (J Med Chem, 2021).
